From ChEMBL document CHEMBL3102806, “1,2,4-Triazole/oxime hybrids as new strategy for nitric oxide donors: Synthesis, anti-inflammatory, ulceroginicity and antiproliferative activities” (Eur J Med Chem, 2014)

Assays:
[1] = test system: MDA-MB-468; test: Growth inhibition of human MDA-MB-468 cells assessed as cell growth at 10^-5 M after 48 hrs by sulforhodamine B assay relative to control; assay type: functional; conditions: MDA-MB-468, 48 h, read-out: Activity
Procedure, shortened: (§1)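 NCI primary screen, one-dose format across about 60 human tumour cell lines. Single addition at 10^-5 M with 48 h incubation; SRB protein-binding dye end point read spectrophotometrically. Reported as percent growth of treated cells versus untreated controls.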

[2] = Growth inhibition of human Hs 578T cells assessed as cell growth at 10^-5 M after 48 hrs by sulforhodamine B assay relative to control; assay type: functional; conditions: read-out: Activity
Procedure, shortened: (§2)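 NCI ~60 human tumour cell line screen. Single concentration of 10^-5 M added to cultures for 48 h. End point by sulforhodamine B protein staining read spectrophotometrically. Percent growth relative to untreated control cells.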

[3] = test system: DU-145; test: Growth inhibition of human DU145 cells assessed as cell growth at 10^-5 M after 48 hrs by sulforhodamine B assay relative to control; assay type: functional; conditions: DU-145, 48 h, read-out: Activity; procedure, shortened: as §2
[4] = test system: TK-10; test: Growth inhibition of human TK10 cells assessed as cell growth at 10^-5 M after 48 hrs by sulforhodamine B assay relative to control; assay type: functional; conditions: TK-10, 48 h, read-out: Activity
Procedure, shortened: (§3)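 NCI primary screen across about 60 human tumour cell lines. Single dose of 10^-5 M, cultures incubated 48 h, end point by sulforhodamine B protein staining read spectrophotometrically. Results are given as percent growth of treated cells relative to untreated control cells.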

[5] = test system: SN12C; test: Growth inhibition of human SN12C cells assessed as cell growth at 10^-5 M after 48 hrs by sulforhodamine B assay relative to control; assay type: functional; conditions: read-out: Activity; procedure, shortened: as §3
[6] = test system: CAKI-1; test: Growth inhibition of human CAKI-1 cells assessed as cell growth at 10^-5 M after 48 hrs by sulforhodamine B assay relative to control; assay type: functional; conditions: CAKI-1, 48 h, read-out: Activity; procedure, shortened: as §2
[7] = test system: A498; test: Growth inhibition of human A498 cells assessed as cell growth at 10^-5 M after 48 hrs by sulforhodamine B assay relative to control; assay type: functional; conditions: A498, 48 h, read-out: Activity; procedure, shortened: as §2
[8] = test system: 786-0; test: Growth inhibition of human 786-0 cells assessed as cell growth at 10^-5 M after 48 hrs by sulforhodamine B assay relative to control; assay type: functional; conditions: 786-0, 48 h, read-out: Activity; procedure, shortened: as §2
[9] = test system: SK-OV-3; test: Growth inhibition of human SKOV3 cells assessed as cell growth at 10^-5 M after 48 hrs by sulforhodamine B assay relative to control; assay type: functional; conditions: SK-OV-3, 48 h, read-out: Activity; procedure, shortened: as §3
[10] = Growth inhibition of human OVCAR4 cells assessed as cell growth at 10^-5 M after 48 hrs by sulforhodamine B assay relative to control; assay type: functional; conditions: OVCAR-4, 48 h, read-out: Activity; procedure, shortened: as §1
[11] = Growth inhibition of human UACC257 cells assessed as cell growth at 10^-5 M after 48 hrs by sulforhodamine B assay relative to control; assay type: functional; conditions: UACC-257, 48 h, read-out: Activity; procedure, shortened: as §3
[12] = test system: SK-MEL-2; test: Growth inhibition of human SK-MEL-2 cells assessed as cell growth at 10^-5 M after 48 hrs by sulforhodamine B assay relative to control; assay type: functional; conditions: SK-MEL-2, 48 h, read-out: Activity; procedure, shortened: as §3
[13] = test system: Malme-3M; test: Growth inhibition of human MALME-3M cells assessed as cell growth at 10^-5 M after 48 hrs by sulforhodamine B assay relative to control; assay type: functional; conditions: read-out: Activity; procedure, shortened: as §1
[14] = test system: SNB-75; test: Growth inhibition of human SNB75 cells assessed as cell growth at 10^-5 M after 48 hrs by sulforhodamine B assay relative to control; assay type: functional; conditions: SNB-75, 48 h, read-out: Activity; procedure, shortened: as §3
[15] = test system: SF-295; test: Growth inhibition of human SF295 cells assessed as cell growth at 10^-5 M after 48 hrs by sulforhodamine B assay relative to control; assay type: functional; conditions: SF-295, 48 h, read-out: Activity; procedure, shortened: as §1
[16] = test system: SF-268; test: Growth inhibition of human SF268 cells assessed as cell growth at 10^-5 M after 48 hrs by sulforhodamine B assay relative to control; assay type: functional; conditions: SF-268, 48 h, read-out: Activity; procedure, shortened: as §1
[17] = test system: SW-620; test: Growth inhibition of human SW620 cells assessed as cell growth at 10^-5 M after 48 hrs by sulforhodamine B assay relative to control; assay type: functional; conditions: SW-620, 48 h, read-out: Activity; procedure, shortened: as §3
[18] = test system: KM12; test: Growth inhibition of human KM12 cells assessed as cell growth at 10^-5 M after 48 hrs by sulforhodamine B assay relative to control; assay type: functional; conditions: KM12, 48 h, read-out: Activity; procedure, shortened: as §1
[19] = test system: HT-29; test: Growth inhibition of human HT-29 cells assessed as cell growth at 10^-5 M after 48 hrs by sulforhodamine B assay relative to control; assay type: functional; conditions: HT-29, 48 h, read-out: Activity; procedure, shortened: as §2
[20] = test system: HCT-116; test: Growth inhibition of human HCT116 cells assessed as cell growth at 10^-5 M after 48 hrs by sulforhodamine B assay relative to control; assay type: functional; conditions: HCT-116, 48 h, read-out: Activity; procedure, shortened: as §2
[21] = Induction of nitric oxide release in phosphate buffer at 10^-4 M at pH 7.4 after 2 hrs by Griess colorimetric method in presence of N-acetylcysteine; assay type: physicochemical; conditions: pH 7.4, 2 h, 100 µM
Procedure, shortened: (§4)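 Final drug concentration 10^-4 M, added from DMF into 1:1 50 mM phosphate buffer (pH 7.4)/MeOH containing 5 × 10^-4 M N-acetylcysteine, at 37 °C. Nitrite read with Griess reagent after 10 min at room temperature, absorbance at 546 nm. Calibration with sodium nitrite standards (10–80 nmol/ml). Reported as mol NO per mol, n = 4 reaction mixtures.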

[22] = Induction of nitric oxide release in phosphate buffer at 10^-4 M at pH 7.4 after 5 hrs by Griess colorimetric method in presence of N-acetylcysteine; assay type: physicochemical; conditions: pH 7.4, 5 h, 100 µM; procedure, shortened: as §4
[23] = Induction of nitric oxide release in phosphate buffer at 10^-4 M at pH 7.4 after 6 hrs by Griess colorimetric method in presence of N-acetylcysteine; assay type: physicochemical; conditions: pH 7.4, 6 h, 100 µM; procedure, shortened: as §4
[24] = test system: HL-60(TB); test: Growth inhibition of human HL-60(TB) cells assessed as cell growth at 10^-5 M after 48 hrs by sulforhodamine B assay relative to control; assay type: functional; conditions: HL-60, 48 h, read-out: Activity
Procedure, shortened: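 NCI primary screen across about 60 human tumour cell lines. Single dose of 10^-5 M, 48 h incubation, sulforhodamine B protein-dye end point read spectrophotometrically. Reported as percent growth of treated cells versus untreated control cells.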

[25] = test system: K562; test: Growth inhibition of human K562 cells assessed as cell growth at 10^-5 M after 48 hrs by sulforhodamine B assay relative to control; assay type: functional; conditions: K562, 48 h, read-out: Activity; procedure, shortened: as §2
[26] = test system: NCI-H23; test: Growth inhibition of human NCI-H23 cells assessed as cell growth at 10^-5 M after 48 hrs by sulforhodamine B assay relative to control; assay type: functional; conditions: NCI-H23, 48 h, read-out: Activity; procedure, shortened: as §1
[27] = test system: A549; test: Growth inhibition of human A549/ATCC cells assessed as cell growth at 10^-5 M after 48 hrs by sulforhodamine B assay relative to control; assay type: functional; conditions: A549, 48 h, read-out: Activity; procedure, shortened: as §2

Row | SMILES | growth at 10 µM [1] [%] | growth at 10 µM [2] [%] | growth at 10 µM [3] [%] | growth at 10 µM [4] [%] | growth at 10 µM [5] [%] | growth at 10 µM [6] [%] | growth at 10 µM [7] [%] | growth at 10 µM [8] [%] | growth at 10 µM [9] [%] | growth at 10 µM [10] [%] | growth at 10 µM [11] [%] | growth at 10 µM [12] [%] | growth at 10 µM [13] [%] | growth at 10 µM [14] [%] | growth at 10 µM [15] [%] | growth at 10 µM [16] [%] | growth at 10 µM [17] [%] | growth at 10 µM [18] [%] | growth at 10 µM [19] [%] | growth at 10 µM [20] [%] | other results
1 | C/C(=N\O)c1ccc(NC(=O)CSc2nnc(-c3ccccc3)n2-c2ccccc2)cc1 | 90.4 | 79.6 | 67.9 | 73.7 | 76.2 | 99.9 | 63.7 | 92.7 | 80.5 | 86.2 | 81.8 | 97.7 | 91.8 | 59.2 | 52.6 | 92.2 | 99.8 | 83.1 | 73.3 | 97.5 | Activity [21]: 0.15 mol/mol; Activity [22]: 0.14 mol/mol; Activity [23]: 0.16 mol/mol; growth at 10 µM [24]: 90.4%; growth at 10 µM [25]: 95.8%; growth at 10 µM [26]: 76.6%; growth at 10 µM [27]: 81.9%
2 | COc1ccc(-c2nnc(SCC(=O)Nc3ccc(/C(C)=N/O)cc3)n2-c2ccccc2)cc1OC | 78.5 | 42.8 | 88.3 | 41.1 | 71.8 | 87.4 | 91.8 | 64.5 | 4.74 | 103 | 91.8 | 57.6 | 61.8 | -16.5 | 39.1 | 30.6 | 115 | 106 | 91.2 | 69.2 | Activity [21]: 0.2 mol/mol; Activity [22]: 0.35 mol/mol; Activity [23]: 0.31 mol/mol; growth at 10 µM [24]: 77.3%; growth at 10 µM [25]: 105%; growth at 10 µM [26]: 68.8%; growth at 10 µM [27]: 70.7%
